Reference: ChEMBL document CHEMBL3779805, “Orally bioavailable pyridine and pyrimidine-based Factor XIa inhibitors: Discovery of the methyl N-phenyl carbamate P2 prime group” (Bioorg Med Chem, 2016)

Columns and labels:
Coagulation factor XI = Coagulation factor XI (Homo sapiens, UniProt P03951)
[1] = AUC in beagle dog plasma at 0.19 mg/kg, iv and 0.19 mg/kg, po by LC-MS/MS method; format: ADME, organism-based, Canis lupus familiaris
Procedure, shortened: (§1)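 Dogs dosed iv and po in N-in-1 (cassette) format. The same vehicle was used for both routes: 70% water, 10% ethanol, 10% dimethylacetamide, 10% polypropylene glycol.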

Plasma = assay: Anticoagulant activity in human plasma assessed as concentration required for 50% increase in activated partial thromboplastin time by automated coagulation analyzer; format: functional
Procedure, shortened: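 aPTT clotting assay in pooled normal human plasma on an automated coagulation analyzer with commercial reagents. EC1.5x is the inhibitor plasma concentration giving a 50% increase in clotting time over the no-inhibitor control.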

[2] = Half life in beagle dog plasma at 0.19 mg/kg, iv and 0.19 mg/kg, po by LC-MS/MS method; format: ADME, organism-based, Canis lupus familiaris
Procedure, shortened: as §1

[3] = Volume of distribution at steady state in beagle dog plasma at 0.19 mg/kg, iv and 0.19 mg/kg, po by LC-MS/MS method; format: ADME, organism-based, Canis lupus familiaris; conditions: read-out: Vdss
Procedure, shortened: as §1

[4] = Clearance in beagle dog plasma at 0.19 mg/kg, iv and 0.19 mg/kg, po administered in cassette format by LC-MS/MS method; format: ADME, organism-based, Canis lupus familiaris
Procedure, shortened: as §1

[5] = Oral bioavailability in beagle dog plasma at 0.19 mg/kg by LC-MS/MS method; format: ADME, organism-based, Canis lupus familiaris
Procedure, shortened: as §1

[6] = AUC in beagle dog plasma at 0.4 mg/kg, iv and 0.8 mg/kg, po by LC-MS/MS method; format: ADME, organism-based, Canis lupus familiaris
Procedure, shortened: as §1

[7] = Oral bioavailability in beagle dog plasma at 0.8 mg/kg by LC-MS/MS method; format: ADME, organism-based, Canis lupus familiaris
Procedure, shortened: as §1

[8] = Half life in beagle dog plasma at 0.4 mg/kg, iv and 0.8 mg/kg, po by LC-MS/MS method; format: ADME, organism-based, Canis lupus familiaris
Procedure, shortened: as §1

[9] = Volume of distribution at steady state in beagle dog plasma at 0.4 mg/kg, iv and 0.8 mg/kg, po by LC-MS/MS method; format: ADME, organism-based, Canis lupus familiaris; conditions: read-out: Vdss
Procedure, shortened: as §1

[10] = Clearance in beagle dog plasma at 0.4 mg/kg, iv and 0.8 mg/kg, po administered in cassette format by LC-MS/MS method; format: ADME, organism-based, Canis lupus familiaris
Procedure, shortened: as §1

[11] = Half life in beagle dog plasma at 0.25 mg/kg, iv and 0.2 mg/kg, po by LC-MS/MS method; format: ADME, organism-based, Canis lupus familiaris
Procedure, shortened: as §1

[12] = Volume of distribution at steady state in beagle dog plasma at 0.25 mg/kg, iv and 0.2 mg/kg, po by LC-MS/MS method; format: ADME, organism-based, Canis lupus familiaris; conditions: read-out: Vdss
Procedure, shortened: as §1

Prothrombin = Prothrombin (Homo sapiens, UniProt P00734); assay: Inhibition of human coagulation thrombin assessed as reduction in release of p-nitroaniline after 10 to 120 mins by Michaelis-Menten equation analysis
Procedure, shortened: (§2)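 Purified human enzymes with commercial synthetic peptide substrates. IC50 from 4–11 inhibitor concentrations, run in duplicate at a fixed substrate concentration (standard error <20%). Ki = IC50/(1+S/Km), assuming competitive inhibition.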

[13] = biological target: Urokinase-type plasminogen activator (Homo sapiens, UniProt P00749); assay: Inhibition of human urokinase assessed as reduction in release of p-nitroaniline after 10 to 120 mins by Michaelis-Menten equation analysis
Procedure, shortened: as §2

[14] = Oral bioavailability in beagle dog plasma at 0.2 mg/kg by LC-MS/MS method; format: ADME, organism-based, Canis lupus familiaris
Procedure, shortened: as §1

Canis familiaris [15] = assay: AUC in beagle dog plasma at 1 mg/kg, po dosed in discrete format by LC-MS/MS method; format: ADME, organism-based, Canis lupus familiaris; conditions: in vivo
Procedure, shortened: (§3)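 Discrete oral dosing in dog at 1 mpk. Oral vehicle: 70% PEG400, 20% TPGS, 10% ethanol.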

Canis familiaris [16] = assay: Oral bioavailability in beagle dog plasma at 1 mg/kg dosed in discrete format by LC-MS/MS method; format: ADME, organism-based, Canis lupus familiaris; conditions: in vivo
Procedure, shortened: as §3

Trypsin = Trypsin (Homo sapiens, UniProt P07477+P07478+P35030); assay: Inhibition of human coagulation trypsin assessed as reduction in release of p-nitroaniline after 10 to 120 mins by Michaelis-Menten equation analysis; format: protein assay
Procedure, shortened: as §2

Canis familiaris [17] = assay: Clearance in beagle dog plasma at 0.25 mg/kg, iv and 0.2 mg/kg, po administered in cassette format by LC-MS/MS method; format: ADME, organism-based, Canis lupus familiaris; conditions: in vivo
Procedure, shortened: as §1

[18] = Inhibition of human […] chymotrypsin assessed as reduction in release of p-nitroaniline after 10 to 120 mins by Michaelis-Menten equation analysis
[19] = AUC in beagle dog plasma at 0.25 mg/kg, iv and 0.2 mg/kg, po by LC-MS/MS method; format: ADME, organism-based, Canis lupus familiaris
Procedure, shortened: as §1

[20] = biological target: Vitamin K-dependent protein C (Homo sapiens, UniProt P04070); assay: Inhibition of human activated protein C assessed as reduction in release of p-nitroaniline after 10 to 120 mins by Michaelis-Menten equation analysis
Vitamin K-dependent protein C, sequence (P04070 43-197 limits assumed): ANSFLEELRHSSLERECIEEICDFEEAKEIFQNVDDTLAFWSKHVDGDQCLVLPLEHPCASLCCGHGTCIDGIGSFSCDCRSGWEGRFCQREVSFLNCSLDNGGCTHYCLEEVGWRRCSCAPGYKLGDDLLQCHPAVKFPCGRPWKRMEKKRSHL
Vitamin K-dependent protein C, sequence (P04070 212-461 limits assumed): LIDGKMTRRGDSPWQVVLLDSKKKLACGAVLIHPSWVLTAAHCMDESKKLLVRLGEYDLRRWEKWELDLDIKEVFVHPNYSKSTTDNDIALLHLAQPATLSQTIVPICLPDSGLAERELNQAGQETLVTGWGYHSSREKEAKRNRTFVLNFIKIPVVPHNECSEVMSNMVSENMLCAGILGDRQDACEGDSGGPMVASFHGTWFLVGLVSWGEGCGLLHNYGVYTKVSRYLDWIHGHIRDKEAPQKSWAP
Procedure, shortened: as §2

[21] = biological target: Tissue-type plasminogen activator (Homo sapiens, UniProt P00750); assay: Inhibition of human TPA assessed as reduction in release of p-nitroaniline after 10 to 120 mins by Michaelis-Menten equation analysis
Tissue-type plasminogen activator, sequence (P00750 whole entry): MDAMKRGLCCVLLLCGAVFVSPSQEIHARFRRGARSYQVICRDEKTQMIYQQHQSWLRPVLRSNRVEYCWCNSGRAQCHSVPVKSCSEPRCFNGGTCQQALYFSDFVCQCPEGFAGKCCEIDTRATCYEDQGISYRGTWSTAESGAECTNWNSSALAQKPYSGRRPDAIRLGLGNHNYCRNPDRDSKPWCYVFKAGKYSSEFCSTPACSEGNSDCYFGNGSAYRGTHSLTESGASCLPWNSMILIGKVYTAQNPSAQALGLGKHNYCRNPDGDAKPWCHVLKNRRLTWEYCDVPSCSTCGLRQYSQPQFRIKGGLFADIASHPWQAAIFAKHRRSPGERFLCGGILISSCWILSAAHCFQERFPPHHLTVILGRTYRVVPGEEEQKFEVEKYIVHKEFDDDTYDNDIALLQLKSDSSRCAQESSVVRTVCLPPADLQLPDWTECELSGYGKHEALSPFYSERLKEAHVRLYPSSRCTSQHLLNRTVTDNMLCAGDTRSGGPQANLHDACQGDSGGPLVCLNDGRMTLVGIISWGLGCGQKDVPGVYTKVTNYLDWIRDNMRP
Procedure, shortened: as §2

Plasma kallikrein = Plasma kallikrein (Homo sapiens, UniProt P03952); assay: Inhibition of human plasma kallikrein assessed as reduction in release of p-nitroaniline after 10 to 120 mins by Michaelis-Menten equation analysis; format: cell-free
Plasma kallikrein, sequence (P03952 20-390 limits assumed): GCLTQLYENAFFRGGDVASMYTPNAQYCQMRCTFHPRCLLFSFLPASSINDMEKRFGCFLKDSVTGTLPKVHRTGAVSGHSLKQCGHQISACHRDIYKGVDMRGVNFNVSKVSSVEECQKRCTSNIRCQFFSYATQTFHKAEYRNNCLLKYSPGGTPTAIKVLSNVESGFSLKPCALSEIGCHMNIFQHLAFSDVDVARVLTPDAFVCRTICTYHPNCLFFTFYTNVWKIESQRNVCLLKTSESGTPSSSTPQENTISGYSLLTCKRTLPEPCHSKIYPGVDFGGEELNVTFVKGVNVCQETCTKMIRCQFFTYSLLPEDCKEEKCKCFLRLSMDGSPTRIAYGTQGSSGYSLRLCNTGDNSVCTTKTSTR
Plasma kallikrein, sequence (P03952 391-638 limits assumed): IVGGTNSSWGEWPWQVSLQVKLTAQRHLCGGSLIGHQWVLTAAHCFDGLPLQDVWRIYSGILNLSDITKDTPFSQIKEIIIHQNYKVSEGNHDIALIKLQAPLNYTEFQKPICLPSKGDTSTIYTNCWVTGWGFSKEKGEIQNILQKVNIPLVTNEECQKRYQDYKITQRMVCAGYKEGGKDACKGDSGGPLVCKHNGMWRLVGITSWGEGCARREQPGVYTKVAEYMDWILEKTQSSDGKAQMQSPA
Procedure, shortened: as §2

Coagulation factor VII = biological target: T1, Coagulation factor VII (Homo sapiens, UniProt P08709); assay: Inhibition of human coagulation factor 7a assessed as reduction in release of p-nitroaniline after 10 to 120 mins by Michaelis-Menten equation analysis
T1 sequence (P08709 whole entry): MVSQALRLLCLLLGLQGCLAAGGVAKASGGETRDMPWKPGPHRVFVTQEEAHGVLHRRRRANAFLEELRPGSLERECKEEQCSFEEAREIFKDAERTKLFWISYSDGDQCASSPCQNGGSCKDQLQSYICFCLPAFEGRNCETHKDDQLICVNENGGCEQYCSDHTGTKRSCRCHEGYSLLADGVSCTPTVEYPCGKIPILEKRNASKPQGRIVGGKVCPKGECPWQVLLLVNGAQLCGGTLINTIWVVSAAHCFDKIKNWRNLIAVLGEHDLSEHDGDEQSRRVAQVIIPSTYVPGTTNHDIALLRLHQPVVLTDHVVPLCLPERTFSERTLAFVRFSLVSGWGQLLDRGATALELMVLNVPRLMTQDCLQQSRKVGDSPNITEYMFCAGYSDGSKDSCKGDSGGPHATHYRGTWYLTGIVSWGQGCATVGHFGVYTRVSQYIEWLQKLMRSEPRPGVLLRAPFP
Procedure, shortened: as §2

Coagulation factor X = Coagulation factor X (Homo sapiens, UniProt P00742); assay: Inhibition of human coagulation factor 10a assessed as reduction in release of p-nitroaniline after 10 to 120 mins by Michaelis-Menten equation analysis
Coagulation factor X, sequence (P00742 41-179 limits assumed): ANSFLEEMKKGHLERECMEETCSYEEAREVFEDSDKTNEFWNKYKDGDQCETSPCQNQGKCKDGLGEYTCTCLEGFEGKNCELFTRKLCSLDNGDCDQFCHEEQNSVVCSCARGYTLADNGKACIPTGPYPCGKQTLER
Coagulation factor X, sequence (P00742 235-488 limits assumed): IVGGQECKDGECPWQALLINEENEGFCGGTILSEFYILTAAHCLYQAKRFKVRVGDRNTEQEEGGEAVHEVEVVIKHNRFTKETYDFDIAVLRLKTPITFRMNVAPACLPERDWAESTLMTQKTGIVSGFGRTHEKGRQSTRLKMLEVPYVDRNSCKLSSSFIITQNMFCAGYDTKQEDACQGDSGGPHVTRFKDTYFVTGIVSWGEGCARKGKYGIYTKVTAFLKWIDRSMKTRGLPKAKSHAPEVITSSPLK
Procedure, shortened: as §2

Plasminogen = Plasminogen (Homo sapiens, UniProt P00747); assay: Inhibition of human plasmin assessed as reduction in release of p-nitroaniline after 10 to 120 mins by Michaelis-Menten equation analysis
Plasminogen, sequence (P00747 97-580 limits assumed): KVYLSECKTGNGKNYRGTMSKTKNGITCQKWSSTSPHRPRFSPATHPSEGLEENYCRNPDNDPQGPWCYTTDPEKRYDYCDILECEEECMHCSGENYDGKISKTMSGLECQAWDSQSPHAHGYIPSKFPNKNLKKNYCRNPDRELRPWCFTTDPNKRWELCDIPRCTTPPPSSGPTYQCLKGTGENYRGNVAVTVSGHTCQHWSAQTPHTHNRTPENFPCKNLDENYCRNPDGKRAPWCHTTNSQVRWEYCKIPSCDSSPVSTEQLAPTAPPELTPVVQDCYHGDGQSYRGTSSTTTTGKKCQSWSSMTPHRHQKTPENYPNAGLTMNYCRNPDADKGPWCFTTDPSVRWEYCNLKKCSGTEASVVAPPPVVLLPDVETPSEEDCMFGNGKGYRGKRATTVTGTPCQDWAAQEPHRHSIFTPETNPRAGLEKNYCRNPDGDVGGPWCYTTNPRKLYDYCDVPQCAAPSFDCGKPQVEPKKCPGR
Plasminogen, sequence (P00747 581-810 limits assumed): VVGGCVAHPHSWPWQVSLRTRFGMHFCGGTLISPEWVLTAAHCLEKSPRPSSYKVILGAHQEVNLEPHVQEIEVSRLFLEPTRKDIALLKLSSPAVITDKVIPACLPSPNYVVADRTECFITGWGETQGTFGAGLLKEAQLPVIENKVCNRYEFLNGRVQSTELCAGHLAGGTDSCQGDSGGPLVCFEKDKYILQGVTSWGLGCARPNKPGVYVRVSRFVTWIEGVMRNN
Procedure, shortened: as §2

Coagulation factor XI, sequence (P03951 19-387 limits assumed): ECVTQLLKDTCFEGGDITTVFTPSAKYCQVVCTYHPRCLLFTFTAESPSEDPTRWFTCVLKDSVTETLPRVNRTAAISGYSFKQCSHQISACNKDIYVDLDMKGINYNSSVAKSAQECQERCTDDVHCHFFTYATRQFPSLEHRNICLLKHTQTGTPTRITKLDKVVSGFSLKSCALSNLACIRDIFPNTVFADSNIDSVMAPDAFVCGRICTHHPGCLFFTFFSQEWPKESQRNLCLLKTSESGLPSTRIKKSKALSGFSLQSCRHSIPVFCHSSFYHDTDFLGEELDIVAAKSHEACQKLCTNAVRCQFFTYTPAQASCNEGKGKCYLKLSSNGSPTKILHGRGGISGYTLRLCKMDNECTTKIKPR
Coagulation factor XI, sequence (P03951 388-625 limits assumed): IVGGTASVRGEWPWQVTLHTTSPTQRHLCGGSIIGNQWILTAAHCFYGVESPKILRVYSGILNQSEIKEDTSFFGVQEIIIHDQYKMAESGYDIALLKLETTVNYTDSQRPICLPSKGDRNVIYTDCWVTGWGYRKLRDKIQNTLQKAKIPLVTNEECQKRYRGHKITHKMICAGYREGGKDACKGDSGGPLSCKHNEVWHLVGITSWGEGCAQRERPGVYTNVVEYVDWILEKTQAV

SMILES: COC(=O)Nc1ccc(-c2cc([C@H](Cc3ccccc3)NC(=O)/C=C/c3cc(Cl)ccc3-n3cnnn3)ccn2)cc1
- Ki (Coagulation factor XI): 0.011 µM
- AUC [1]: 0.28 µM·h
- EC1.5 (Plasma): 26 µM
- half-life [2]: 3.7 h
- Vd [3]: 1.6 L/kg
- clearance [4]: 5.6 mL/min/kg
- bioavailability [5]: 34%

SMILES: COC(=O)Nc1ccc(-c2cc([C@H](Cc3ccccc3)NC(=O)[C@H]3CC[C@H](CN)CC3)[nH]c(=O)c2)cc1
- AUC [6]: 0.01 µM·h
- bioavailability [7]: < 1%
- Ki (Coagulation factor XI): 0.0024 µM
- half-life [8]: 1.1 h
- Vd [9]: 0.8 L/kg
- EC1.5 (Plasma): 0.4 µM
- clearance [10]: 0.283 mL/min/kg

SMILES: COC(=O)Nc1ccc(-c2ccnc([C@H](Cc3ccccc3)NC(=O)/C=C/c3cc(Cl)ccc3-n3cnnn3)c2)cc1
- half-life [11]: 8 h
- Vd [12]: 3.9 L/kg
- Ki (Prothrombin): > 13.3 µM
- Ki [13]: > 29.7 µM
- Ki (Coagulation factor XI): 0.023 µM
- bioavailability [14]: 34%
- AUC (Canis familiaris [15]): 1.878 µM·h
- F (Canis familiaris [16]): 53%
- Ki (Trypsin): > 6.218 µM
- clearance (Canis familiaris [17]): 6.1 mL/min/kg
- Ki [18]: 29.5 µM
- AUC [19]: 0.267 µM·h
- EC1.5 (Plasma): >40 µM
- Ki [20]: > 30.2 µM
- Ki [21]: 10.5 µM
- Ki (Plasma kallikrein): 1.85 µM
- Ki (Coagulation factor VII): > 13.4 µM
- Ki (Coagulation factor X): 1.13 µM
- Ki (Plasminogen): 12.5 µM
